Reference: ChEMBL document CHEMBL1127414 (J Med Chem, 1994)

Experiments:
Mus musculus [1] = assay: Ability to inhibit the incorporation of [5-3H]-mevalonolactone into cholesterol by in vivo mouse assay by peroral administration at a dose of 24 mg/kg; type: functional; settings: route oral
Outline: (§1)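 Female Swiss Webster mice (~25 g), six per group, dosed po by gavage with inhibitor suspended in 5% emulphor. 30 min later, 0.5 μCi/mouse [5-3H]mevalonolactone in saline given sc. Livers removed 30 min after that and saponified in KOH/EtOH overnight at 55 °C, then petroleum-ether extracted. Nonsaponifiable dpm counted. Compounds first tested at a single dose (typically 12 or 24 mg/kg).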

[2] = target: T1, Squalene synthase (Mus musculus) (UniProt P53798); assay: Tested for the effective dose required for the incorporation of [5-3H]-mevalonolactone into cholesterol by in vivo mouse assay by peroral administration; type: functional, organism-based; outline: as §1
T1 sequence (whole entry): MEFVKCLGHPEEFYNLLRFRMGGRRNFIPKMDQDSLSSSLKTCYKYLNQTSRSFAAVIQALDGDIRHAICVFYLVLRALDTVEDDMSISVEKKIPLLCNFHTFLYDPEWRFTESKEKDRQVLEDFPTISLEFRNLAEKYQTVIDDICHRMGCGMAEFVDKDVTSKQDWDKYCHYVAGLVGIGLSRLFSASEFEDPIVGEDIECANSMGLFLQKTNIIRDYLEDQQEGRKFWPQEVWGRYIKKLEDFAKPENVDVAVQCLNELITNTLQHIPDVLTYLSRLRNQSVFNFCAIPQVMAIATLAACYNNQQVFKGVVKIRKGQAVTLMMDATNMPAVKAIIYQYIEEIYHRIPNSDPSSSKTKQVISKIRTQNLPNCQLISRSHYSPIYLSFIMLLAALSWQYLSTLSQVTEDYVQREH

HepG2 [3] = assay: Concentration required to inhibit cholesterol synthesis in Hep G2 cells; type: functional, cell-based; settings: Homo sapiens
Outline: (§2)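 Hep G2 cells held 2 days in lipoprotein-depleted FBS to stimulate sterol synthesis, then given inhibitor in serum-free medium for 2 h. 15 μCi [5-3H]mevalonate (0.2 mCi/mmol) added for 1 h. Cells washed and saponified, and radioactivity counted by scintillation.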

HepG2 [4] = assay: Concentration required to inhibit cholesterol synthesis in Hep G2 cells relative to control (IC50 of L-694,599); type: functional, Homo sapiens; outline: as §2
Squalene synthase = target: T2, Squalene synthase (Rattus norvegicus, UniProt Q02769); assay: Tested for inhibition against squalene synthase enzyme in rat liver
T2 sequence (Q02769 whole entry): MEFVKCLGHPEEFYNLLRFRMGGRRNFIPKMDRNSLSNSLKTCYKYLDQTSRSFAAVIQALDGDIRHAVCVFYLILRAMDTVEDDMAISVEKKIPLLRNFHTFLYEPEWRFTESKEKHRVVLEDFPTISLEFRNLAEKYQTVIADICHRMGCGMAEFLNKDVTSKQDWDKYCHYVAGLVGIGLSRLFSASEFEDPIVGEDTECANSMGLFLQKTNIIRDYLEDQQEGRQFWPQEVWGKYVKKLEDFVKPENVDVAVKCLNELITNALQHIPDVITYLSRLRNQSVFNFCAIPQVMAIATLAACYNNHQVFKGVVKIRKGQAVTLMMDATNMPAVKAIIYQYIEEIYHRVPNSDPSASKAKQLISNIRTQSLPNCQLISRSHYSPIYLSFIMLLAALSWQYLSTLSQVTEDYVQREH

[5] = target: T3, Squalene synthase (Rattus norvegicus) (UniProt Q02769); assay: concentration required to inhibit rat liver squalene synthase enzyme relative to control (L-694,599)
T3 sequence (whole entry): T2 sequence (Q02769 whole entry)
Outline: (§3)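 Enzyme from rat liver. […] Inhibitors added in DMSO (0.3% final) as 3-fold serial dilutions, usually up to 30 ng/mL (about 40 nM). IC50 read from % inhibition vs log concentration.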

[6] = target: T3, Squalene synthase (Rattus norvegicus); assay: Concentration required to inhibit rat liver squalene synthase enzyme relative to control (L-694,599); outline: as §3
Mus musculus [7] = assay: Tested for its ability to inhibit the incorporation of [5-3H]-mevalonolactone into cholesterol by in vivo mouse assay by peroral administration at a dose of 40 mg/kg; type: functional; settings: route oral; outline: as §1

Structure (SMILES)	inhibition in vivo at 24 mg/kg (Mus musculus [1]) [%]	ED50 [2] [mg/kg]	IC50 (HepG2 [3]) [nM]	Relative activity (HepG2 [4])	IC50 (Squalene synthase) [nM]	Relative activity [5]	Relative activity [6]	inhibition in vivo at 40 mg/kg (Mus musculus [7]) [%]
C=C(CCC12OC(C(=O)O)C(O)(C(=O)O)C(C(=O)O)(O1)[C@H](OC(=O)CCCC)[C@H]2O)[C@@H](OC(C)=O)[C@H](C)Cc1ccccc1 (some centres not stated)	40	> 24	–	–	–	–	–	–
C=C(CCC12OC(C(=O)O)C(O)(C(=O)O)C(C(=O)O)(O1)[C@H](OC(=O)NCCCCCCCCCCCOc1ccccc1)[C@H]2O)[C@@H](OC(C)=O)[C@H](C)Cc1ccccc1 (some centres not stated)	56	–	1300	0.64	0.07	1.71	–	–
C=C(CCC12OC(C(=O)O)C(OCCCCCCCCCCCC)(C(=O)O)C(C(=O)O)(O1)[C@H](OCCCCCCCCCCCC)[C@H]2O)[C@@H](OC(C)=O)[C@H](C)Cc1ccccc1 (some centres not stated)	–	–	–	–	17	0.02	–	–
C=C(CCC12OC(C(=O)O)C(O)(C(=O)O)C(C(=O)O)(O1)[C@H](OC(=O)NCCCCCCCCCCCC)[C@H]2O)[C@@H](OC(C)=O)[C@H](C)Cc1ccccc1 (some centres not stated)	0	–	8800	1.02	0.17	–	1.29	–
C=C(CCC12OC(C(=O)O)C(O)(C(=O)O)C(C(=O)O)(O1)[C@H](OC(=O)CC[C@@H](C)C[C@@H](C)CC)[C@H]2O)[C@@H](OC(C)=O)[C@H](C)Cc1ccccc1 (some centres not stated)	–	–	7500	0.8	0.19	–	0.74	–
C=C(CCC12OC(C(=O)O)C(O)(C(=O)O)C(C(=O)O)(O1)[C@H](OC(=O)CCCCCCCCCCc1ccccc1)[C@H]2O)[C@@H](OC(C)=O)[C@H](C)Cc1ccccc1 (some centres not stated)	11	–	8000	1.37	0.38	–	0.45	–
C=C(CCC12OC(C(=O)O)C(O)(C(=O)O)C(C(=O)O)(O1)[C@H](OC(=O)CCCCCCCCCCCCCCC)[C@H]2O)[C@@H](OC(C)=O)[C@H](C)Cc1ccccc1 (some centres not stated)	–	–	2500	2.2	0.52	–	0.27	–
C=C(CCC12OC(C(=O)O)C(OCCCCCCCCCCCOc3ccccc3)(C(=O)O)C(C(=O)O)(O1)[C@H](O)[C@H]2O)[C@@H](OC(C)=O)[C@H](C)Cc1ccccc1 (some centres not stated)	–	–	–	–	1.1	0.11	–	–
C=C(CCC12OC(C(=O)O)C(O)(C(=O)O)C(C(=O)O)(O1)[C@H](OC(=O)/C=C/[C@@H](C)C[C@@H](C)CC)[C@H]2O)C[C@H](C)Cc1ccccc1 (some centres not stated)	–	–	–	–	0.24	1.67	–	–
C=C(CCC12OC(C(=O)O)C(O)(C(=O)O)C(C(=O)O)(O1)[C@H](OCCCCCCCCCCCCCCCC)[C@H]2O)[C@@H](OC(C)=O)[C@H](C)Cc1ccccc1 (some centres not stated)	–	–	14000	0.49	0.79	0.15	–	–
C=C(CCC12OC(C(=O)O)C(O)(C(=O)O)C(C(=O)O)(O1)[C@H](OC(=O)/C=C/[C@@H](C)C[C@@H](C)CC)[C@H]2O)[C@@H](OC(=O)CC)[C@H](C)Cc1ccccc1 (some centres not stated)	-4	–	–	–	0.42	0.69	–	–
C=C(CCC12OC(C(=O)O)C(OCCCCCCCCOc3ccccc3)(C(=O)O)C(C(=O)O)(O1)[C@H](OCCCCCCCCOc1ccccc1)[C@H]2O)[C@@H](OC(C)=O)[C@H](C)Cc1ccccc1 (some centres not stated)	–	–	–	–	8.2	0.02	–	–
C=C(CCC12OC(C(=O)O)C(OCCCCCCCCOc3ccccc3)(C(=O)O)C(C(=O)O)(O1)[C@H](O)[C@H]2O)[C@@H](OC(C)=O)[C@H](C)Cc1ccccc1 (some centres not stated)	–	–	–	–	0.81	0.16	–	–
CC[C@H](C)C[C@H](C)CCC(=O)O[C@@H]1[C@@H](O)C2(CCCCCCc3ccccc3)OC(C(=O)O)C(O)(C(=O)O)C1(C(=O)O)O2 (some centres not stated)	-2	–	–	–	1.8	–	0.144	–
C=C(CCC12OC(C(=O)O)C(O)(C(=O)O)C(C(=O)O)(O1)[C@H](OC(=O)CCCCCCCCCCOc1ccccc1)[C@H]2O)[C@@H](OC(C)=O)[C@H](C)Cc1ccccc1 (some centres not stated)	11	–	2000	3.4	0.13	–	1.08	–
C=C(CCC12OC(C(=O)O)C(O)(C(=O)O)C(C(=O)O)(O1)[C@H](OC(=O)NCCCCCCCCCCCCCC)[C@H]2O)[C@@H](OC(C)=O)[C@H](C)Cc1ccccc1 (some centres not stated)	12	–	–	–	0.28	–	0.5	–
C=C(CCC12OC(C(=O)O)C(O)(C(=O)O)C(C(=O)O)(O1)[C@H](OC(=O)SC(C)C)[C@H]2O)[C@@H](OC(C)=O)[C@H](C)Cc1ccccc1 (some centres not stated)	–	14	–	–	3.4	0.06	–	–
C=C(CCC12OC(C(=O)O)C(O)(C(=O)O)C(C(=O)O)(O1)[C@H](OC(=O)NCC13CC4CC(CC(C4)C1)C3)[C@H]2O)[C@@H](OC(C)=O)[C@H](C)Cc1ccccc1 (some centres not stated)	-5	> 24	–	–	0.8	–	0.46	–
CC(/C=C/CCC(=O)O[C@@H]1[C@@H](O)C2(CCCCC(C)Cc3ccccc3)OC(C(=O)O)C(O)(C(=O)O)C1(C(=O)O)O2)CCCc1ccccc1 (some centres not stated)	8	–	–	–	0.14	–	1	–
CC(=O)OC(CCCC12OC(C(=O)O)C(O)(C(=O)O)C(C(=O)O)(O1)[C@H](OC(=O)CC/C=C/C(C)CCCc1ccccc1)[C@H]2O)C(C)Cc1ccccc1 (some centres not stated)	–	–	–	–	0.37	–	1.38	20
C=C(CCC12OC(C(=O)O)C(O)(C(=O)O)C(C(=O)O)(O1)[C@H](O)[C@H]2O)[C@@H](OC(C)=O)[C@H](C)Cc1ccccc1 (some centres not stated)	34	> 24	–	–	–	–	–	–
C=C(CCC12OC(C(=O)O)C(O)(C(=O)O)C(C(=O)O)(O1)[C@H](OC(=O)CCCCCCCCCCCCC)[C@H]2O)[C@@H](OC(C)=O)[C@H](C)Cc1ccccc1 (some centres not stated)	–	–	900	6.11	0.2	–	1.1	–
CCCC(=O)O[C@@H]1[C@@H](O)C2(CCCCCCc3ccccc3)OC(C(=O)O)C(O)(C(=O)O)C1(C(=O)O)O2 (some centres not stated)	-6	–	–	–	362	–	0.0008	–
C=C(CCC12OC(C(=O)O)C(OCCCCCCCCCCCCCC)(C(=O)O)C(C(=O)O)(O1)[C@H](O)[C@H]2O)[C@@H](OC(C)=O)[C@H](C)Cc1ccccc1 (some centres not stated)	–	–	–	–	0.75	0.17	–	–
